Compound activity from PubChem.
CHO parental Ca = counter-screen for OX1R antagonists: effect in parental CHO cells; inhibition, % at 5.6 µM; hit rate 0.63% among 330,000; parental CHO-K1, ATP-induced calcium, Fluo-8 fluorescence; AID 463079;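 active means inhibition above that plate's mean sample inhibition plus 3 SD, cut at about 26% in these data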
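Material: Parental CHO cells | Reagent: ATP | Compound dosing: Single nominal dose of 5.6 µM per compound | Detection: Intracellular calcium via Fluo-8 no-wash fluorescent dye | Read-out: % inhibition of ATP-induced calcium mobilization | Benchmarks: Low control ATP plus DMSO, high control DMSO only | Replicates: Singlicate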
MPTP inh = inhibitors of mitochondrial permeability transition pore | isolated mouse mitochondria, Ca2+ swelling absorbance, 30 min | inhibition, % at 10 µM | hit rate 1.4% among 360,000 | AID 602449;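 active means inhibition of 50% or more, scaled per plate between neutral and stimulator controls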
OX1R antag-1 = human HCRTR1 antagonism; O43613; CHO/OX1R cells, Fluo-8 calcium fluorescence, orexin A; inhibition, % at 5 µM; hit rate 0.43% among 330,000; AID 434989;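 active means inhibition above its plate's threshold, mean inhibition of all tested compounds on the plate plus 3 SD, cut at about 37% in these data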
Target sequence (O43613 whole entry, looked up): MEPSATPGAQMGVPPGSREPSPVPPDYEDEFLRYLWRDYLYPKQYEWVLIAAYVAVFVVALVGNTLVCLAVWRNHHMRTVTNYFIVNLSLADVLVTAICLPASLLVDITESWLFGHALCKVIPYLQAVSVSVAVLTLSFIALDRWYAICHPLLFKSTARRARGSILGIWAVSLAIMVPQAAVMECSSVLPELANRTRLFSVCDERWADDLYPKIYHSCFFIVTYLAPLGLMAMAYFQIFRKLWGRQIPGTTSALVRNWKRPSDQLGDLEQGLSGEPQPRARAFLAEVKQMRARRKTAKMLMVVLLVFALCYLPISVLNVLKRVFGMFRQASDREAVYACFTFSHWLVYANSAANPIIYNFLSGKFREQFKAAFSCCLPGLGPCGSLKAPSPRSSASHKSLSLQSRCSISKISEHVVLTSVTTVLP
OX1R antag-2 = blocks the human orexin 1 receptor; inhibition, % at 6.6 µM; OX1R-expressing cells, FRET antagonist read-out; O43613; AID 485270; hit rate 1.8% among 330,000; in the data active means inhibition mostly above about 38%, no sharp cut-off; inactive means mostly below about 40%
GPR7 antag = blocks human GPR7 receptor signaling; P48145; GPR7-expressing cells, fluorescence antagonist assay; inhibition, % at 4.4 µM; hit rate 1.1% among 290,000; AID 1861; in the data active means inhibition above about 16%, passing the limit was not always enough;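 further: cells stimulated with the agonist NPW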
GPR7 antag conf = human GPR7 antagonism, confirmation assay; shares compounds with GPR7 antag; GPR7-expressing cells, calcium fluorescence antagonist mode; inhibition, % at 4.4 µM; hit rate 52% among 2,400; in the data active means inhibition above about 24%;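 further: stimulated with the GPR7 agonist NPW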
MCHR1 antag = antagonizes human MCHR1, a GPR7 antagonist counter-screen; hit rate 62% among 2,400; inhibition, % at 4.4 µM; shares compounds with GPR7 antag; MCHR1-expressing cells, fluorescence antagonist assay
OX1R Ca confirm = confirmation of human orexin 1 receptor antagonists. shares compounds with OX1R antag-1. CHO/OX1R cells, orexin A calcium Fluo-8 fluorescence. inhibition, % at 5 µM. hit rate 38% among 1,100. AID 492963; in the data active means inhibition above about 29%
CHO Ca triplic = signal in parental CHO cells, OX1R antagonist counter-screen. shares compounds with OX1R antag-1. parental CHO-K1, ATP-induced calcium, Fluo-8 fluorescence. inhibition, % at 5.6 µM. hit rate 9.3% among 1,100. AID 492965;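 active means inhibition above a per-plate limit, the mean inhibition of that plate's test compounds plus 3 SD, cut at about 25% in these data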
OX1R HTRF conf = OX1R (human) antagonism, HTRF confirmed; shares compounds with OX1R antag-2; OX1R-expressing cells, HTRF antagonist assay; inhibition, % at 6.6 µM; hit rate 49% among 1,800; in the data active means inhibition above about 55%;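 further: CHO cells expressing OX1R stimulated with orexin A at about EC80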
CHO-K1 HTRF = counter-screen: parental CHO-K1 HTRF response | shares compounds with OX1R antag-2 | parental CHO-K1 cells, HTRF counterscreen | inhibition, % at 6.6 µM | hit rate 48% among 1,800 | AID 493232; in the data active means inhibition above about 17%
MPTP counter = mitochondrial membrane potential, counter-screen. hit rate 78% among 5,000. shares compounds with MPTP inh. inhibition, % at 10 µM. isolated mitochondria, Rhodamine 123 fluorescence. AID 624504
Hits are given with their value; - = inactive; . = not tested or not shown; + = active, no number. The list is not random: actives were taken first. Their share in the collection is about 3.8%. Unless noted, no stated cut-off is given here; in the data, active means inhibition above about 22%; inactive means the rest.

SMILES	CHO parental Ca	MPTP inh	OX1R antag-1	OX1R antag-2	GPR7 antag	OX1R HTRF conf	CHO-K1 HTRF	others
O=c1[nH]c(=S)[nH]c(O)c1N=Nc1cccc(S(=O)(=O)N2CCOCC2)c1	-	-	-	96.6	-	59.7	66.3
O=C(O)c1ccccc1N=Nc1c(O)[nH]c(=O)[nH]c1=O	-	-	-	111.4	-	-	76.0
O=C(NC1CCCCC1)[C@@H]1CC=C[C@@H]2CCN(Cc3ccccc3)C(=O)[C@@H]21	-	-	-	75.3	.	74.4	-	OX1R Ca confirm=47.5;CHO Ca triplic=-
OC(CNC1CCCCCCC1)c1ccccc1 (stereo not given)	-	.	-	-	21.9	.	.	GPR7 antag conf=-;MCHR1 antag=-
O=c1[nH]c(=S)[nH]c(O)c1N=Nc1ccc2c(c1)OCCO2	-	-	-	145.9	-	61.6	65.8
Cc1occc1C(=O)N1CCC2(CC1)OCCO2	-	-	-	-	32.5	.	.	GPR7 antag conf=-;MCHR1 antag=-
O=C(NC1CN2CCC1CC2)c1ccc(-c2ccc([N+](=O)[O-])cc2)o1 (stereo not given)	-	-	-	83.9	-	-	56.3
CC(C)CC1(CCc2ccccc2)C(=O)NC(=O)NC1=O	.	-	.	.	.	.	.
O=C(Nc1cccc(Cl)c1)OC1CN2CCC1CC2 (stereo not given)	46.0	92.1	-	-	21.8	.	.	GPR7 antag conf=52.5;MCHR1 antag=58.3;MPTP counter=88.1
Nc1ccc2nonc2c1[N+](=O)[O-]	-	-	-	83.4	-	-	91.3
O=c1[nH]c(O)c(N=Nc2cccc(S(=O)(=O)N3CCOCC3)c2)c(=O)[nH]1	-	-	-	87.9	-	54.9	78.8
CC(NC1CCCCC1)C(O)C12CC3CC(CC(C3)C1)C2 (stereo not given)	-	-	-	-	-	.	.
CN1C(=O)C(=Cc2ccc(N3CCOCC3)o2)C(=O)N(C)C1=O	-	-	-	123.3	-	65.3	90.0
COC(=O)C1=C(c2ccc(C(C)=O)cc2)C[C@@H]2CC[C@H]1N2C(=O)NC(C)C	-	-	-	-	.	.	.
O=C(N=Nc1c(O)[nH]c(=O)[nH]c1=O)C1COc2ccccc2O1 (stereo not given)	-	-	-	-	-	.	.
O=C(Nc1cccc2ccccc12)c1nn(C23CC4CC(CC(C4)C2)C3)cc1Br	-	-	-	-	-	.	.
CCOC(=O)c1ccc(-[n+]2c(-c3ccccc3)cc(-c3ccccc3)cc2-c2ccccc2)cc1	-	.	-	-	.	.	.
COc1ccccc1C(=O)Nc1ccc2c(c1)CC1(C(=O)N(C)C(=O)N(C)C1=O)C1CCCN21 (stereo not given)	-	-	-	66.7	-	90.2	19.6	OX1R Ca confirm=42.8;CHO Ca triplic=-
OCC[n+]1c2ccccc2nc2ccc(N3CCOCC3)cc21	-	-	-	113.1	-	-	75.9
O=c1c(C=NCc2cccs2)c(O)n(C2CCCCC2)c(=O)n1C1CCCCC1	-	-	-	-	-	.	.
Cc1ccc(-n2c(=S)[nH]c3ccccc3c2=O)cc1C	.	-	.	.	.	.	.
Cc1ccccc1N1C(=O)NC(=O)/C(=C\c2cc(Br)c(N3CCOCC3)o2)C1=O	-	-	-	-	-	.	.
O=C(c1cc(Br)ccc1Cl)N1CCC2(CC1)OCCO2	-	-	44.7	-	-	.	.	OX1R Ca confirm=-;CHO Ca triplic=-
CN1C(=O)C(=Cc2ccc(N3CCCCCC3)o2)C(=O)N(C)C1=S	-	-	-	-	-	.	.
Cc1cc(Cl)ccc1C(=O)C1CCCN(C2CCSCC2)C1 (stereo not given)	-	-	-	-	-	.	.
SMILES	CHO parental Ca	MPTP inh	OX1R antag-1	OX1R antag-2	GPR7 antag	OX1R HTRF conf	CHO-K1 HTRF	others
c1ccc(-c2cc(-c3ccccc3)[n+](-c3ccccc3)c(-c3ccccc3)c2)cc1	83.7	63.7	84.1	-	96.7	.	.	GPR7 antag conf=93.0;MCHR1 antag=86.6;MPTP counter=88.9
COc1ccc(N=Nc2c(O)[nH]c(=S)[nH]c2=O)cc1	-	-	-	+	-	63.1	99.8
NS(=O)(=O)c1ccc(N=Nc2c(O)[nH]c(=S)[nH]c2=O)cc1	-	-	-	77.4	-	66.8	79.3
Cc1cccc(C(=O)Nc2ccc3c(c2)CC2(C(=O)N(C)C(=O)N(C)C2=O)C2CCCN32)c1 (stereo not given)	-	-	-	-	-	.	.
Cc1cc(OCC(=O)NCc2ccc(S(N)(=O)=O)cc2)c2c3c(c(=O)oc2c1)CCC3	-	-	-	-	-	.	.
COc1ccccc1NC(=O)COC(=O)c1cn(C)c2ccccc12	-	-	47.3	54.1	.	-	-	OX1R Ca confirm=-;CHO Ca triplic=-
CN1CCN(Cc2cn(C)c3ccccc23)CC1CCO (stereo not given)	-	-	-	-	-	.	.
Cc1ccc(-n2nc(C)c(C3C(C#N)=C(N)Oc4c3c(=O)oc3ccccc43)c2Cl)cc1 (stereo not given)	.	.	.	.	-	.	.
Cn1c(O)c(/C=C/C=Nc2ccccc2)c(=O)n(C)c1=S	-	-	-	-	-	.	.	OX1R Ca confirm=33.1;CHO Ca triplic=36.5
O=c1[nH]c(O)c(N=Nc2cc(C(F)(F)F)ccc2Cl)c(=O)[nH]1	-	-	-	-	-	.	.
O=c1[nH]c(=S)[nH]c(O)c1N=Nc1ccc(S(=O)(=O)N2CCOCC2)cc1	-	-	-	140.2	-	-	64.6
CCOc1ccc(-n2c(-c3ccoc3)nc3ccccc3c2=O)cc1	-	-	-	-	-	.	.
O=c1[nH]c(O)c(N=Nc2ccc(S(=O)(=O)N3CCOCC3)cc2)c(=O)[nH]1	-	-	-	-	-	.	.
COC(=O)C1=C(c2ccccc2OCc2ccccc2)C[C@@H]2CC[C@H]1N2C(=O)NCc1cccc(C(F)(F)F)c1	-	-	61.3	-	.	.	.	OX1R Ca confirm=-;CHO Ca triplic=-
O=C(C[N+]12CCC(CC1)C(O)C2)c1ccc(Br)cc1 (stereo not given)	.	-	.	.	-	.	.
Cc1cccc(-n2c(O)c(/C=C3/C(c4ccccc4)=Nc4ccccc43)c(=O)[nH]c2=O)c1	-	-	-	-	-	.	.
COc1ccc(-c2cc(=NCCCCCC(=O)O)c3cc(C)ccc3o2)cc1	.	-	.	.	-	.	.
